# Data: ChEMBL document CHEMBL4699398, “The synthesis and biological evaluation of sanguinarine derivatives as anti-non-small cell lung cancer agents” (RSC Med Chem, 2020)
# Active and inactive are the calls of the source. The calls are words filed in the database; no cut-off is given here.
# What was measured:
# A549 [1] = experiment: Induction of apoptosis in human A549 cells assessed as increase in cleaved caspase-9 level at 0.1 to 3 uM incubated for 24 hrs by Western blot analysis; assay type: functional, cell-based; details: dose microM 0.1-3, time 24.0 hrs
# Procedure, shortened: (§1)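 After treatment, cells harvested and lysed in RIPA buffer; equal protein loaded on 12% SDS-PAGE and transferred to PVDF; blocked in 5% milk 2 h at room temperature; primary antibodies (AKT, p-AKT, cleaved caspase-3, cleaved caspase-9, PARP; GAPDH loading control) overnight at 4 °C; HRP secondaries 2 h at room temperature; chemiluminescent detection.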
# A549 [2] = experiment: Induction of apoptosis in human A549 cells assessed as increase in Akt level at 0.1 to 3 uM incubated for 24 hrs by Western blot analysis; assay type: functional, cell-based; details: dose microM 0.1-3, time 24.0 hrs; procedure, shortened: as §1
# A549 [3] = experiment: Induction of cell cycle arrest in human A549 cells assessed as accumulation in G0/G1 phase at 0.3 uM incubated for 24 hrs by […] propidium iodide staining based flow cytometry (reference value: 63.11 %); assay type: functional
# NCI-H1975 [4] = experiment: Induction of cell cycle arrest in human H1975 cells assessed as accumulation in G0/G1 phase at 0.3 uM incubated for 24 hrs by […] propidium iodide staining based flow cytometry (reference value: 62.86 %); assay type: functional
# NCI-H1975 [5] = experiment: Induction of apoptosis in human H1975 cells assessed as late apoptotic cells at 0.3 uM after 48 hrs by Annexin V-FITC/7-AAD staining based flow cytometric method (reference value: 4.63 %); assay type: functional
# A549 [6] = experiment: Induction of apoptosis in human A549 cells assessed as necrotic cells at 3 uM after 48 hrs by Annexin V-FITC/7-AAD staining based flow cytometric method (reference value: 0.70 %); assay type: functional
# A549 [7] = experiment: Induction of apoptosis in human A549 cells assessed as late apoptotic cells at 3 uM after 48 hrs by Annexin V-FITC/7-AAD staining based flow cytometric method (reference value: 2.94 %); assay type: functional
# NCI-H1975 [8] = experiment: Induction of cell cycle arrest in human H1975 cells assessed as accumulation in S phase at 3 uM incubated for 24 hrs by […] propidium iodide staining based flow cytometry (reference value: 14.13 %); assay type: functional
# NCI-H1975 [9] = experiment: Induction of apoptosis in human H1975 cells assessed as early apoptotic cells at 3 uM after 48 hrs by Annexin V-FITC/7-AAD staining based flow cytometric method (reference value: 6.50 %); assay type: functional
# NCI-H1975 [10] = experiment: Induction of apoptosis in human H1975 cells assessed as increase in cleaved caspase-9 level at 0.1 to 3 uM incubated for 24 hrs by Western blot analysis; assay type: functional, cell-based; details: dose microM 0.1-3, time 24.0 hrs; procedure, shortened: as §1
# NCI-H1975 [11] = experiment: Induction of apoptosis in human H1975 cells assessed as late apoptotic cells at 3 uM after 48 hrs by Annexin V-FITC/7-AAD staining based flow cytometric method (reference value: 4.63 %); assay type: functional
# NCI-H1975 [12] = experiment: Induction of cell cycle arrest in human H1975 cells assessed as accumulation in G2/M phase at 0.3 uM incubated for 24 hrs by […] propidium iodide staining based flow cytometry (reference value: 21.00 %); assay type: functional
# A549 [13] = experiment: Induction of apoptosis in human A549 cells assessed as viable cells at 0.3 uM after 48 hrs by Annexin V-FITC/7-AAD staining based flow cytometric method (reference value: 93.10 %); assay type: functional; details: read-out: Activity
# A549 [14] = experiment: Induction of apoptosis in human A549 cells assessed as viable cells at 1 uM after 48 hrs by Annexin V-FITC/7-AAD staining based flow cytometric method (reference value: 93.10 %); assay type: functional; details: read-out: Activity
# A549 [15] = experiment: Induction of cell cycle arrest in human A549 cells assessed as accumulation in G2/M phase at 0.3 uM incubated for 24 hrs by […] propidium iodide staining based flow cytometry (reference value: 22.46 %); assay type: functional
# A549 [16] = experiment: Induction of apoptosis in human A549 cells assessed as late apoptotic cells at 1 uM after 48 hrs by Annexin V-FITC/7-AAD staining based flow cytometric method (reference value: 2.94 %); assay type: functional
# NCI-H1975 [17] = experiment: Induction of apoptosis in human H1975 cells assessed as increase in ROS production incubated for 20 mins by DCFH-DA staining based flow cytometry analysis; assay type: functional, cell-based; details: dose microM 0.3-3, time 20.0 min
# Procedure, shortened: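 At 20 min after compound treatment, cells washed in PBS and loaded with 10 μM DCFH-DA in phenol red-free DMEM for 30 min at 37 °C in the dark; washed three times with PBS; DCF fluorescence of ROS-positive cells measured by flow cytometry with excitation at 488 nm.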
# A549 [18] = experiment: Induction of apoptosis in human A549 cells assessed as necrotic cells at 1 uM after 48 hrs by Annexin V-FITC/7-AAD staining based flow cytometric method (reference value: 0.70 %); assay type: functional
# A549 [19] = experiment: Induction of cell cycle arrest in human A549 cells assessed as accumulation in S phase at 3 uM incubated for 24 hrs by […] propidium iodide staining based flow cytometry (reference value: 14.16 %); assay type: functional
# A549 [20] = experiment: Induction of apoptosis in human A549 cells assessed as early apoptotic cells at 3 uM after 48 hrs by Annexin V-FITC/7-AAD staining based flow cytometric method (reference value: 3.26 %); assay type: functional
# A549 [21] = experiment: Induction of cell cycle arrest in human A549 cells assessed as accumulation in G0/G1 phase at 3 uM incubated for 24 hrs by […] propidium iodide staining based flow cytometry (reference value: 63.11 %); assay type: functional
# A549 [22] = experiment: Induction of cell cycle arrest in human A549 cells assessed as accumulation in S phase at 0.3 uM incubated for 24 hrs by […] propidium iodide staining based flow cytometry (reference value: 14.16 %); assay type: functional
# NCI-H1975 [23] = experiment: Induction of cell cycle arrest in human H1975 cells assessed as accumulation in S phase at 1 uM incubated for 24 hrs by […] propidium iodide staining based flow cytometry (reference value: 14.13 %); assay type: functional
# A549 [24] = experiment: Induction of apoptosis in human A549 cells assessed as viable cells at 3 uM after 48 hrs by Annexin V-FITC/7-AAD staining based flow cytometric method (reference value: 93.10 %); assay type: functional; details: read-out: Activity
# A549 [25] = experiment: Induction of apoptosis in human A549 cells assessed as increase in cleaved caspase-3 level at 0.1 to 3 uM incubated for 24 hrs by Western blot analysis; assay type: functional, cell-based; details: dose microM 0.1-3, time 24.0 hrs; procedure, shortened: as §1
# NCI-H1975 [26] = experiment: Induction of apoptosis in human H1975 cells assessed as necrotic cells at 1 uM after 48 hrs by Annexin V-FITC/7-AAD staining based flow cytometric method (reference value: 0.85 %); assay type: functional
# A549 [27] = experiment: Induction of cell cycle arrest in human A549 cells assessed as accumulation in G2/M phase at 3 uM incubated for 24 hrs by […] propidium iodide staining based flow cytometry (reference value: 22.46 %); assay type: functional
# NCI-H1975 [28] = experiment: Induction of apoptosis in human H1975 cells assessed as necrotic cells at 3 uM after 48 hrs by Annexin V-FITC/7-AAD staining based flow cytometric method (reference value: 0.85 %); assay type: functional
# NCI-H1975 [29] = experiment: Induction of apoptosis in human H1975 cells assessed as increase in Akt level at 0.1 to 3 uM incubated for 24 hrs by Western blot analysis; assay type: functional, cell-based; details: dose microM 0.1-3, time 24.0 hrs; procedure, shortened: as §1
smiles,measurement,setting,value
CN1c2c(ccc3cc4c(cc23)OCO4)-c2ccc3c(c2C1N1CCOCC1)OCO3 (centres undefined),Activity,A549 [1],Active
same,Activity,A549 [2],Active
same,Activity,A549 [3],64.85%
same,Activity,NCI-H1975 [4],62.04%
same,Activity,NCI-H1975 [5],5.55%
same,Activity,A549 [6],1.65%
same,Activity,A549 [7],93.73%
same,Activity,NCI-H1975 [8],8.75%
same,Activity,NCI-H1975 [9],3.11%
same,Activity,NCI-H1975 [10],Active
same,Activity,NCI-H1975 [11],90.5%
same,Activity,NCI-H1975 [12],23.51%
same,viability at 0.3 µM,A549 [13],79.4%
same,viability at 1 µM,A549 [14],78.3%
same,Activity,A549 [15],20.27%
same,Activity,A549 [16],9.4%
same,Activity,NCI-H1975 [17],Dose-dependent effect
same,Activity,A549 [18],4.23%
same,Activity,A549 [19],15.07%
same,Activity,A549 [20],3.91%
same,Activity,A549 [21],71.21%
same,Activity,A549 [22],14.84%
same,Activity,NCI-H1975 [23],12.43%
same,viability at 3 µM,A549 [24],0.71%
same,Activity,A549 [25],Active
same,Activity,NCI-H1975 [26],2.8%
same,Activity,A549 [27],13.56%
same,Activity,NCI-H1975 [28],4.59%
same,Activity,NCI-H1975 [29],Active
